Test results reported in ChEMBL document CHEMBL4765448, “Multiple biological active 4-aminopyrazoles containing trifluoromethyl and their 4-nitroso-precursors: Synthesis and evaluation” (Eur J Med Chem, 2020).
≈ marks a conversion by molar mass, not a printed value. Calls of active or inactive are those of the source. The rule behind the calls is not given here.

Tested on: Mycobacterium tuberculosis
Assay: Antitubercular activity against Mycobacterium tuberculosis H37Rv
Type: functional
Conditions: not given
Summary of the method: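 Mycobacterium tuberculosis strain H37Rv; minimum inhibitory concentration (MIC) taken as the lowest level needed to inhibit bacterial growth; isoniazid and pyrazinamide served as reference drugs.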

| Compound | MIC [µg/mL] |
| --- | --- |
| Cl.Nc1c(C(F)(F)F)n[nH]c1-c1ccccc1 | 6.2 |
| NC(=O)c1cnccn1 [PYRAZINAMIDE] | 12.5 (≈ 102 µM) |
| Cn1nc(C(F)(F)F)c(N=O)c1-c1ccco1 | 12.5 (≈ 51 µM) |
| Cl.Cn1nc(C(F)(F)F)c(N)c1-c1cccs1 | 12.5 |
| NNC(=O)c1ccncc1 [ISONIAZID] | 0.15 (≈ 1.09 µM) |

Tested on: Neisseria gonorrhoeae
Assay: Antibacterial activity against Neisseria gonorrhoeae
Type: functional
Conditions: not given

| Compound | MIC [µg/mL] |
| --- | --- |
| Cl.Nc1c(C(F)(F)F)n[nH]c1-c1ccccc1 | 62.5 |
| Cn1nc(C(F)(F)F)c(N=O)c1-c1ccco1 | 125 (≈ 510 µM) |
| Cl.Cn1nc(C(F)(F)F)c(N)c1-c1cccs1 | > 250 |

Tested on: Escherichia coli
Assay: Antibacterial activity against Escherichia coli
Type: functional
Conditions: not given

| Compound | MIC [µg/mL] |
| --- | --- |
| Cl.Nc1c(C(F)(F)F)n[nH]c1-c1ccccc1 | > 250 |
| Cn1nc(C(F)(F)F)c(N=O)c1-c1ccco1 | > 500 |
| Cl.Cn1nc(C(F)(F)F)c(N)c1-c1cccs1 | > 250 |

Tested on: Klebsiella pneumoniae
Assay: Antibacterial activity against Klebsiella pneumoniae
Type: functional
Conditions: not given

| Compound | MIC [µg/mL] |
| --- | --- |
| Cl.Nc1c(C(F)(F)F)n[nH]c1-c1ccccc1 | > 250 |
| Cn1nc(C(F)(F)F)c(N=O)c1-c1ccco1 | > 500 |
| Cl.Cn1nc(C(F)(F)F)c(N)c1-c1cccs1 | > 250 |

Tested on: Citrobacter braakii
Assay: Antibacterial activity against Citrobacter braakii
Type: functional
Conditions: not given

| Compound | MIC [µg/mL] |
| --- | --- |
| Cl.Nc1c(C(F)(F)F)n[nH]c1-c1ccccc1 | > 250 |
| Cn1nc(C(F)(F)F)c(N=O)c1-c1ccco1 | > 500 |
| Cl.Cn1nc(C(F)(F)F)c(N)c1-c1cccs1 | > 250 |

Tested on: Proteus vulgaris
Assay: Antibacterial activity against Proteus vulgaris
Type: functional
Conditions: not given

| Compound | MIC [µg/mL] |
| --- | --- |
| Cl.Nc1c(C(F)(F)F)n[nH]c1-c1ccccc1 | > 250 |
| Cn1nc(C(F)(F)F)c(N=O)c1-c1ccco1 | > 500 |
| Cl.Cn1nc(C(F)(F)F)c(N)c1-c1cccs1 | > 250 |

Tested on: Serratia marcescens
Assay: Antibacterial activity against Serratia marcescens
Type: functional
Conditions: not given

| Compound | MIC [µg/mL] |
| --- | --- |
| Cl.Nc1c(C(F)(F)F)n[nH]c1-c1ccccc1 | > 250 |
| Cn1nc(C(F)(F)F)c(N=O)c1-c1ccco1 | > 500 |
| Cl.Cn1nc(C(F)(F)F)c(N)c1-c1cccs1 | > 250 |

Tested on: Shigella flexneri
Assay: Antibacterial activity against Shigella flexneri
Type: functional
Conditions: not given

| Compound | MIC [µg/mL] |
| --- | --- |
| Cl.Nc1c(C(F)(F)F)n[nH]c1-c1ccccc1 | > 250 |
| Cn1nc(C(F)(F)F)c(N=O)c1-c1ccco1 | > 500 |
| Cl.Cn1nc(C(F)(F)F)c(N)c1-c1cccs1 | > 250 |

Tested on: Pseudomonas aeruginosa
Assay: Antibacterial activity against Pseudomonas aeruginosa
Type: functional
Conditions: not given

| Compound | MIC [µg/mL] |
| --- | --- |
| Cl.Nc1c(C(F)(F)F)n[nH]c1-c1ccccc1 | > 250 |
| Cn1nc(C(F)(F)F)c(N=O)c1-c1ccco1 | > 500 |
| Cl.Cn1nc(C(F)(F)F)c(N)c1-c1cccs1 | > 250 |

Tested on: Streptococcus pyogenes
Assay: Antibacterial activity against Streptococcus pyogenes
Type: functional
Conditions: not given

| Compound | MIC [µg/mL] |
| --- | --- |
| Cl.Nc1c(C(F)(F)F)n[nH]c1-c1ccccc1 | > 250 |
| Cl.Cn1nc(C(F)(F)F)c(N)c1-c1cccs1 | > 250 |

Tested on: Staphylococcus aureus
Assay: Antibacterial activity against Staphylococcus aureus
Type: functional
Conditions: not given

| Compound | MIC [µg/mL] |
| --- | --- |
| Cl.Nc1c(C(F)(F)F)n[nH]c1-c1ccccc1 | > 250 |
| Cn1nc(C(F)(F)F)c(N=O)c1-c1ccco1 | 15.6 (≈ 63.6 µM) |
| Cl.Cn1nc(C(F)(F)F)c(N)c1-c1cccs1 | > 250 |

Tested on: Staphylococcus aureus
Assay: Antibacterial activity against methicillin resistant Staphylococcus aureus
Type: functional
Conditions: not given

| Compound | MIC [µg/mL] |
| --- | --- |
| Cn1nc(C(F)(F)F)c(N=O)c1-c1ccco1 | 31.2 (≈ 127 µM) |

Tested on: Trichophyton rubrum
Assay: Antifungal activity against Trichophyton rubrum
Type: functional
Conditions: not given

| Compound | MIC [µg/mL] |
| --- | --- |
| Cl.Nc1c(C(F)(F)F)n[nH]c1-c1ccccc1 | > 200 |
| Cn1nc(C(F)(F)F)c(N=O)c1-c1ccco1 | 12.5 (≈ 51 µM) |
| Cl.Cn1nc(C(F)(F)F)c(N)c1-c1cccs1 | > 200 |

Tested on: Nannizzia gypsea
Assay: Antifungal activity against Trichophyton gypseum
Type: functional
Conditions: not given

| Compound | MIC [µg/mL] |
| --- | --- |
| Cl.Nc1c(C(F)(F)F)n[nH]c1-c1ccccc1 | > 200 |
| Cn1nc(C(F)(F)F)c(N=O)c1-c1ccco1 | 50 (≈ 204 µM) |
| Cl.Cn1nc(C(F)(F)F)c(N)c1-c1cccs1 | > 200 |

Tested on: Trichophyton tonsurans
Assay: Antifungal activity against Trichophyton tonsurans
Type: functional
Conditions: not given

| Compound | MIC [µg/mL] |
| --- | --- |
| Cl.Nc1c(C(F)(F)F)n[nH]c1-c1ccccc1 | > 200 |
| Cn1nc(C(F)(F)F)c(N=O)c1-c1ccco1 | 12.5 (≈ 51 µM) |
| Cl.Cn1nc(C(F)(F)F)c(N)c1-c1cccs1 | > 200 |

Tested on: Trichophyton violaceum
Assay: Antifungal activity against Trichophyton violaceum
Type: functional
Conditions: not given

| Compound | MIC [µg/mL] |
| --- | --- |
| Cl.Nc1c(C(F)(F)F)n[nH]c1-c1ccccc1 | > 200 |
| Cn1nc(C(F)(F)F)c(N=O)c1-c1ccco1 | 6.25 (≈ 25.5 µM) |
| Cl.Cn1nc(C(F)(F)F)c(N)c1-c1cccs1 | > 200 |

Tested on: Trichophyton interdigitale
Assay: Antifungal activity against Trichophyton mentagrophytes var. interdigitale
Type: functional
Conditions: not given

| Compound | MIC [µg/mL] |
| --- | --- |
| Cl.Nc1c(C(F)(F)F)n[nH]c1-c1ccccc1 | > 200 |
| Cn1nc(C(F)(F)F)c(N=O)c1-c1ccco1 | 25 (≈ 102 µM) |
| Cl.Cn1nc(C(F)(F)F)c(N)c1-c1cccs1 | 200 |

Tested on: Epidermophyton floccosum
Assay: Antifungal activity against Epidermophyton floccosum
Type: functional
Conditions: not given

| Compound | MIC [µg/mL] |
| --- | --- |
| Cl.Nc1c(C(F)(F)F)n[nH]c1-c1ccccc1 | > 200 |
| Cn1nc(C(F)(F)F)c(N=O)c1-c1ccco1 | 12.5 (≈ 51 µM) |
| Cl.Cn1nc(C(F)(F)F)c(N)c1-c1cccs1 | > 200 |

Tested on: Microsporum canis
Assay: Antifungal activity against Microsporum canis
Type: functional
Conditions: not given

| Compound | MIC [µg/mL] |
| --- | --- |
| Cl.Nc1c(C(F)(F)F)n[nH]c1-c1ccccc1 | > 200 |
| Cn1nc(C(F)(F)F)c(N=O)c1-c1ccco1 | 12.5 (≈ 51 µM) |
| Cl.Cn1nc(C(F)(F)F)c(N)c1-c1cccs1 | > 200 |

Tested on: Candida albicans
Assay: Antifungal activity against Candida albicans
Type: functional
Conditions: not given

| Compound | MIC |
| --- | --- |
| Cl.Nc1c(C(F)(F)F)n[nH]c1-c1ccccc1 | > 200 µg/mL |
| Cn1nc(C(F)(F)F)c(N=O)c1-c1ccco1 | inactive |
| Cl.Cn1nc(C(F)(F)F)c(N)c1-c1cccs1 | > 200 µg/mL |

Tested on: not listed separately
Assay: Antioxidant activity assessed as trolox equivalent of ABTS radical scavenging activity measured after 1 hr by UV-vis spectrophotometric method
Type: functional
Conditions: not given
Summary of the method: (§1)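 ABTS cation-radical decolorization was read spectrophotometrically as the fall in absorbance after 1 h. Trolox was the reference. TEAC was taken as the ratio of concentration-response slopes, test/Trolox, and IC50 was also derived. Data are mean ± SEM, n = 3.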

| Compound | Activity [equiv] |
| --- | --- |
| Cn1nc(C(F)(F)F)c(N=O)c1-c1ccco1 | 0.02 |
| Cl.Cn1nc(C(F)(F)F)c(N)c1-c1cccs1 | 0.1 |

Tested on: not listed separately
Assay: Antioxidant activity assessed as ABTS radical scavenging activity measured after 1 hr by UV-vis spectrophotometric method
Type: functional
Conditions: not given
Summary of the method: as §1

| Compound | IC50 [µM] |
| --- | --- |
| Cl.Nc1c(C(F)(F)F)n[nH]c1-c1ccccc1 | 41.8 |

Tested on: Erythrocyte
Assay: Antioxidant activity in human erythrocytes assessed as protection against AAPH-induced hemolysis at 50 uM preincubated for 20 mins followed by AAPH addition and measured after 2 hrs by spectrophotometric method relative to control
Type: functional
Conditions: time 140 min, 2.333 h
Summary of the method: (§2)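 Erythrocyte hemolysis assay with AAPH as the free-radical initiator, testing 50 and 400 µM. Results are expressed as relative protection of membranes against oxidative damage, each the mean of two independent experiments.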

| Compound | fold change (FC) |
| --- | --- |
| Cl.Nc1c(C(F)(F)F)n[nH]c1-c1ccccc1 | 1.03 |

Tested on: Erythrocyte
Assay: Antioxidant activity in human erythrocytes assessed as protection against AAPH-induced hemolysis at 400 uM preincubated for 20 mins followed by AAPH addition and measured after 2 hrs by spectrophotometric method relative to control
Type: functional
Conditions: time 140 min, 2.333 h
Summary of the method: as §2

| Compound | fold change (FC) |
| --- | --- |
| Cl.Nc1c(C(F)(F)F)n[nH]c1-c1ccccc1 | 0.01 |

Tested on: HeLa
Assay: Cytotoxicity against human HeLa cells
Type: functional, cell-based
Conditions: not given

| Compound | Activity |
| --- | --- |
| Cl.Cn1nc(C(F)(F)F)c(N)c1-c1cccs1 | Dose-dependent effect |

Same assay, conditions: Homo sapiens, HeLa; read-out: IC50

| Compound | IC50 [µM] |
| --- | --- |
| Cl.Nc1c(C(F)(F)F)n[nH]c1-c1ccccc1 | 1.86 |
| Cl.Cn1nc(C(F)(F)F)c(N)c1-c1cccs1 | 48.7 |

Tested on: NHDF
Assay: Cytotoxicity against HDF cells
Type: cell-based, Homo sapiens
Conditions: nhdf

| Compound | IC50 |
| --- | --- |
| Cl.Nc1c(C(F)(F)F)n[nH]c1-c1ccccc1 | Not Active |
| Cl.Cn1nc(C(F)(F)F)c(N)c1-c1cccs1 | Not Active |

Tested on: not listed separately
Assay: Selectivity index, ratio of IC50 for HDF cells to IC50 for human HeLa cells
Type: toxicity
Conditions: HDF cells versus HeLa cells, read-out: Ratio IC50

| Compound | selectivity ratio |
| --- | --- |
| Cl.Nc1c(C(F)(F)F)n[nH]c1-c1ccccc1 | > 53.8 |
| Cl.Cn1nc(C(F)(F)F)c(N)c1-c1cccs1 | > 2.05 |

Tested on: Rattus norvegicus
Assay: Antiinflammatory activity in rat model of carrageenan-induced paw edema assessed as inhibition of hind paw swelling at 15 mg/kg, ip measured after 1 hr relative to control
Type: functional
Conditions: not given

| Compound | inhibition in vivo at 15 mg/kg [%] |
| --- | --- |
| Cl.Nc1c(C(F)(F)F)n[nH]c1-c1ccccc1 | 44.8 |

Tested on: Rattus norvegicus
Assay: Analgesic activity in rat assessed as prolongation of latency period at 15 mg/kg, ip measured after 1 hr by hot-plate test relative to control
Type: functional
Conditions: not given
Summary of the method: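 Hot-plate test in rats. Compounds were given by intraperitoneal injection. Latency was read at 1 h and, for some compounds, also at 2 h after dosing. Results are expressed as % prolongation of the latent period versus vehicle-treated control. Significance was given as p-values.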

| Compound | Activity |
| --- | --- |
| Cl.Nc1c(C(F)(F)F)n[nH]c1-c1ccccc1 | 91.8% |
| Cn1nc(C(F)(F)F)c(N=O)c1-c1ccco1 | inactive |

Tested on: Rattus norvegicus
Assay: Antiinflammatory activity in rat model of carrageenan-induced paw edema assessed as inhibition of hind paw swelling at 15 mg/kg, ip measured after 5 hrs
Type: functional, organism-based
Conditions: not given

| Compound | Activity |
| --- | --- |
| Cn1nc(C(F)(F)F)c(N=O)c1-c1ccco1 | Active |
| Cl.Cn1nc(C(F)(F)F)c(N)c1-c1cccs1 | Active |
